Results: ChEMBL document CHEMBL1817614, “Inhibitory effects of chalcone glycosides isolated from Brassica rapa L. 'hidabeni' and their synthetic derivatives on LPS-induced NO production in microglia” (Bioorg Med Chem, 2011)
The source made the active and inactive calls. The rule behind the calls is not given here.

Experiments:
HAPI [1] = test: Antiinflammatory activity in rat HAPI cells assessed as inhibition of LPS-induced nitric oxide production at 50 uM treated 30 mins before LPS challenge measured after 24 hrs by Griess method; type: functional, cell-based
Outline: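 About 1.0 × 10⁵ HAPI cells per well were seeded in 1% FCS DMEM. The next day, compound (50 µM) was present 30 min before and during LPS (100 ng/mL) for 24 h. Medium nitrite was read by Griess kit. Data are fold induction vs untreated cells, mean SD, n = 3 or 4.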

HAPI [2] = test: Antiinflammatory activity in rat HAPI cells assessed as inhibition of LPS-induced iNOS mRNA expression at 50 uM treated 30 mins before LPS challenge measured after 6 hrs by RT-PCR analysis; type: functional, cell-based
Outline: (§1)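 HAPI cells were seeded in 1% FCS DMEM and treated the next day. Compound (50 µM) was present 30 min before and during LPS (100 ng/mL) for 6 h. RT-PCR used GAPDH normalization. IFN-β ran 35 cycles with anneal at 54 °C; IL-1β ran 30 cycles with anneal at 58 °C. Data are % of LPS alone, mean SEM, n = 3.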

HAPI [3] = test: Antiinflammatory activity in rat HAPI cells assessed as inhibition of IFN-gamma-induced iNOS mRNA expression at 50 uM treated 30 mins before LPS challenge measured after 8 hrs by RT-PCR analysis; type: functional, cell-based
Outline: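 HAPI rat microglia were grown in DMEM with 10% heat-inactivated FCS at 37 °C. Compound (50 µM) was added 30 min before and kept during IFN-γ (100 ng/mL) for 8 h. Total RNA was taken for RT-PCR, gel densitometry and normalization to GAPDH. Data are % of IFN-γ alone, mean SEM, n = 3.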

HAPI [4] = test: Inhibition of LPS-induced ERK phosphorylation in rat HAPI cell lysates at 50 uM treated 30 mins before LPS challenge measured after 1 hr by immunoblot analysis; type: cell-based
Outline: (§2)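 Compound (50 µM) or vehicle was given 30 min before LPS (100 ng/mL) for 1 h. Whole-cell lysates were made in Tris pH 7.4 Triton buffer with phosphatase inhibitors. Lysate (40 µg) was run on SDS-PAGE and immunoblotted with phospho-specific and total MAPK antibodies (1:1,000), biotin secondary/ABC and chemiluminescence. Blots shown represent three experiments.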

HAPI [5] = test: Inhibition of LPS-induced STAT1 nuclear translocation in rat HAPI cell nuclear extracts at 50 uM treated 30 mins before LPS challenge measured after 3 hrs by immunoblot analysis; type: cell-based
Outline: (§3)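 Compound (50 µM) or vehicle was given 30 min before LPS (100 ng/mL) for 3 h. Nuclear extracts were made by NP-40 lysis and 0.4 M NaCl HEPES pH 7.8 extraction. Extract (10 µg) was immunoblotted for NF-κB p65 or STAT1 (1:1,000), with ABC chemiluminescence detection. Blots shown represent three experiments.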

HAPI [6] = test: Inhibition of LPS-induced JNK phosphorylation in rat HAPI cell lysates at 50 uM treated 30 mins before LPS challenge measured after 1 hr by immunoblot analysis; type: cell-based; outline: as §2
HAPI [7] = test: Antiinflammatory activity in rat HAPI cells assessed as inhibition of LPS-induced IFN-R mRNA expression at 50 uM treated 30 mins before LPS challenge measured after 6 hrs by RT-PCR analysis; type: functional, cell-based
Outline: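 Cells were seeded in 1% FCS DMEM and treated the next day. Compound (50 µM) was present 30 min before and during LPS (100 ng/mL) for 6 h. IFN-R RT-PCR ran 35 cycles with anneal at 55 °C and was normalized to GAPDH. Data are fold change vs untreated cells, mean SEM, n = 3.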

HAPI [8] = test: Inhibition of LPS-induced NF-kappaB nuclear translocation in rat HAPI cell nuclear extracts at 50 uM treated 30 mins before LPS challenge measured after 3 hrs by immunoblot analysis; type: cell-based; outline: as §3
HAPI [9] = test: Antiinflammatory activity in rat HAPI cells assessed as inhibition of LPS-induced IL1-beta mRNA expression at 50 uM treated 30 mins before LPS challenge measured after 6 hrs by RT-PCR analysis; type: functional, cell-based; outline: as §1
HAPI [10] = test: Inhibition of LPS-induced p38 phosphorylation in rat HAPI cell lysates at 50 uM treated 30 mins before LPS challenge measured after 1 hr by immunoblot analysis; type: cell-based; outline: as §2
HAPI [11] = test: Inhibition of LPS-induced STAT1 phosphorylation in rat HAPI cell lysates at 50 uM treated 30 mins before LPS challenge measured after 3 hrs by immunoblot analysis

| Compound | inhibition (HAPI [1]) | inhibition (HAPI [2]) | also measured |
| --- | --- | --- | --- |
| COc1cc(C(=O)/C=C/c2ccc(O)cc2)ccc1O[C@@H]1O[C@H](CO)[C@@H](O)[C@H](O)[C@H]1O | Active | Active |  |
| COc1cc(C(=O)/C=C/c2ccccc2)ccc1O[C@@H]1O[C@H](CO)[C@@H](O)[C@H](O)[C@H]1O | Active | Active | inhibition (HAPI [3]): Active |
| COc1cc(C(=O)/C=C/c2ccc(O[C@@H]3O[C@H](CO)[C@@H](O)[C@H](O)[C@H]3O)cc2)ccc1O[C@@H]1O[C@H](CO)[C@@H](O)[C@H](O)[C@H]1O |  | Active |  |
| CC1=CC(=O)CC(C)(C)[C@@]1(O)/C=C/[C@H](C)O[C@@H]1O[C@H](CO)[C@@H](O)[C@H](O)[C@H]1O |  | Active |  |
| COc1cc(C(C)=O)cc(OC)c1O[C@@H]1O[C@H](CO)[C@@H](O)[C@H](O)[C@H]1O |  | Active |  |
| CC(=O)c1ccc(O[C@@H]2O[C@H](CO)[C@@H](O)[C@H](O)[C@H]2O)cc1 |  | Active |  |
| COc1ccc(/C=C/C(=O)c2ccc(O[C@@H]3O[C@H](CO)[C@@H](O)[C@H](O)[C@H]3O)c(OC)c2)cc1 | Active | Active | inhibition (HAPI [3]): Active; inhibition (HAPI [4]): inactive; inhibition (HAPI [5]): Active; inhibition (HAPI [6]): inactive; inhibition (HAPI [7]): inactive; inhibition (HAPI [8]): inactive; inhibition (HAPI [9]): Active; inhibition (HAPI [10]): inactive; inhibition (HAPI [11]): Active |
